In article PMC7114156 (Antiviral Research, 2009):
Marks after values point to notes of the source that are not given here.

System: W12 cells
Assay: mRNA measurement by RT-qPCR in W12 cells
Assay type: cell-based, human
Conditions: W12 cells
Summary of the method: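 RNA was taken 0, 24 and 48 h after adding test compound; W12 cells were grown in 75 cm² flasks and washed in chilled PBS. 546 Pathway Set genes were run in quadruplicate by RT-qPCR: 10 μl reactions, primers 900 nM, probes 100 nM final. Ct was normalised to GAPDH, with dCt = Ct(control) − Ct(treated) and a two-sided t-test. Fold change was F = 2^dCt where p ≤ 0.05.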

[1] = 10 nM, 24 h, not significantly different from 1

## O=C(N[C@@H]1CCCc2c1[nH]c1ccc(Cl)cc21)c1ccccn1 [GSK983, N-[(1R)-6-Chloro-2,3,4,9-tetrahydro-1H-carbazol-1-yl]-2-pyridinecarboxamide]
  Expression of IFI6, IFI44 and IRF9: strongly induced
10 nM, 24 h
  Fold increase due to GSK983, CPT1B mRNA: 2.2 fold
  Fold increase due to GSK983, IFI16 mRNA: 5.2 fold
  Fold increase due to GSK983, IFI44 mRNA: 2.9 fold
  Fold increase due to GSK983, IFIT1 mRNA: 2.6 fold
  Fold increase due to GSK983, ISG15 mRNA: 2.5 fold
  Fold increase due to GSK983, OAS2 mRNA: 2.1 fold
  Fold increase due to GSK983, OASL mRNA: 1.8 fold
  Fold increase due to GSK983, TNFSF10 mRNA: 3.7 fold
[1]
  Fold increase due to GSK983, CCL5 mRNA: 7.9 ^b fold
  Fold increase due to GSK983, COL10A1 mRNA: 0.8 ^b fold
  Fold increase due to GSK983, CSF2 mRNA: 1.5 ^b fold
  Fold increase due to GSK983, DCN mRNA: 1.5 ^b fold
  Fold increase due to GSK983, DMPK mRNA: 0.9 ^b fold
  Fold increase due to GSK983, ERN2 mRNA: 0.7 ^b fold
  Fold increase due to GSK983, FMOD mRNA: 1.0 ^b fold
  Fold increase due to GSK983, IFI6 mRNA: 1.1 ^b fold
  Fold increase due to GSK983, IL6 mRNA: 2.5 ^b fold
  Fold increase due to GSK983, IL8 mRNA: 1.8 ^b fold
  Fold increase due to GSK983, IRF9 mRNA: 1.0 ^b fold
  Fold increase due to GSK983, LIFR mRNA: 2.1 ^b fold
  Fold increase due to GSK983, LRP1 mRNA: 1.2 ^b fold
  Fold increase due to GSK983, NR1H3 mRNA: 0.6 ^b fold
  Fold increase due to GSK983, OAS1 mRNA: 1.1 ^b fold
  Fold increase due to GSK983, SNAP25 mRNA: 1.2 ^b fold
  Fold increase due to GSK983, TLR5 mRNA: 1.9 ^b fold
10 nM, 48 h
  Fold increase due to GSK983, CCL5 mRNA: 41.5 fold
  Fold increase due to GSK983, CEL mRNA: 14.1 fold
  Fold increase due to GSK983, COL10A1 mRNA: 2.0 fold
  Fold increase due to GSK983, CPT1B mRNA: 2.2 fold
  Fold increase due to GSK983, CSF2 mRNA: 1.7 fold
  Fold increase due to GSK983, DCN mRNA: 2.1 fold
  Fold increase due to GSK983, DMPK mRNA: 2.1 fold
  Fold increase due to GSK983, ERN2 mRNA: 2.6 fold
  Fold increase due to GSK983, FMOD mRNA: 1.5 fold
  Fold increase due to GSK983, IFI6 mRNA: 2.2 fold
  Fold increase due to GSK983, IFI16 mRNA: 1.6 fold
  Fold increase due to GSK983, IFI44 mRNA: 2.7 fold
  Fold increase due to GSK983, IFIT1 mRNA: 2.0 fold
  Fold increase due to GSK983, IL6 mRNA: 1.8 fold
  Fold increase due to GSK983, IL8 mRNA: 1.4 fold
  Fold increase due to GSK983, IRF3 mRNA: 1.3 fold
  Fold increase due to GSK983, ISG15 mRNA: 3.0 fold
  Fold increase due to GSK983, LIFR mRNA: 1.5 fold
  Fold increase due to GSK983, LRP1 mRNA: 3.5 fold
  Fold increase due to GSK983, NR1H3 mRNA: 1.8 fold
  Fold increase due to GSK983, OAS1 mRNA: 1.7 fold
  Fold increase due to GSK983, OAS2 mRNA: 1.8 fold
  Fold increase due to GSK983, OASL mRNA: 2.2 fold
  Fold increase due to GSK983, SNAP25 mRNA: 3.7 fold
  Fold increase due to GSK983, TLR5 mRNA: 1.7 fold
  Fold increase due to GSK983, TNFSF10 mRNA: 1.8 fold
100 nM, 24 h
  Fold increase due to GSK983, CCL5 mRNA: 3.1 fold
  Fold increase due to GSK983, CEL mRNA: 3.0 fold
  Fold increase due to GSK983, COL10A1 mRNA: 3.6 fold
  Fold increase due to GSK983, CPT1B mRNA: 3.2 fold
  Fold increase due to GSK983, CSF2 mRNA: 3.7 fold
  Fold increase due to GSK983, DCN mRNA: 2.3 fold
